Screens as filed in PubChem BioAssay.
Only some compounds are listed: those with a hit (about 2.3% of all), similar ones and a draw of the others.
TRPC6 inhibitor: inhibitors of mouse TRPC6 channel. hit rate 1.1% among 310,000. B-score at 10 µM. HEK293-TRPC6, membrane potential dye, ACh-evoked depolarization; active compounds read low. Q61143;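 active = B-score under library mean minus 3 SD, initial fluorescence not abnormally high, positive integrated signal ratio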;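 also: B-score derived from integrated fluorescence ratio over the kinetic read; more negative B-score means stronger inhibition of depolarization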
Target sequence (Q61143 whole entry, looked up): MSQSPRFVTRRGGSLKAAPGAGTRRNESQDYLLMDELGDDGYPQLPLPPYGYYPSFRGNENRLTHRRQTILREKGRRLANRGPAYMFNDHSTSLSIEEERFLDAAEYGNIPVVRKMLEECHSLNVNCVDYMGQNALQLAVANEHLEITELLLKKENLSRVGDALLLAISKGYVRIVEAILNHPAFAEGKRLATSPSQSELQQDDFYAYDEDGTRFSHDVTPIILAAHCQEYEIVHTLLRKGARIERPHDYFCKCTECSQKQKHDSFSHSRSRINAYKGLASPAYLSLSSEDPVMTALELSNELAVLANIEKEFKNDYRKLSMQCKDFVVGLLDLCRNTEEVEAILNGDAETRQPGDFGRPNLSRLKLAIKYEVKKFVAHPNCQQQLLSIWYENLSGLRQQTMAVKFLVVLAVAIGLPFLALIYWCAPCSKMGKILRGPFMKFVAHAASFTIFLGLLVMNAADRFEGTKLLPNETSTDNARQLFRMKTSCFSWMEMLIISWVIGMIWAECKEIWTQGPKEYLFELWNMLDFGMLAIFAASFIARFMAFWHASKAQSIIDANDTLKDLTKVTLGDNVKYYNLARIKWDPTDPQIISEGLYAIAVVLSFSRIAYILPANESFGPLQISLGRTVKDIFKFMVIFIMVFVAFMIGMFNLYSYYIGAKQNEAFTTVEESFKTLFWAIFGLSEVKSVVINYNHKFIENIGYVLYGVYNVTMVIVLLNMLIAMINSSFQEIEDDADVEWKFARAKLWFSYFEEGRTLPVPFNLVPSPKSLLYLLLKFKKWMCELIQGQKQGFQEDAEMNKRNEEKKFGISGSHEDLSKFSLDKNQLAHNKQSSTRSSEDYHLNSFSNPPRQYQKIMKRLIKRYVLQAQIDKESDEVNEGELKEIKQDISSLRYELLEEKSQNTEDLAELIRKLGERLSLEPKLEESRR
TRPC4 potent: allosteric potentiators of mouse TRPC4 channel; AID 2227; B-score at 10 µM; hit rate 0.42% among 310,000; Q9QUQ5; HEK293 TRPC4beta/mu-opioid, DAMGO EC20, Fluo-4 Ca2+ flux; active compounds read high;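 active = B-score of calcium response area above 5 SD of library B-scores, with initial fluorescence ratio within 5 SD of library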
TRPC4 agonist: opens the mouse TRPC4 cation channel; Q9QUQ5; HEK293 TRPC4beta/mu-opioid, Fluo4 calcium fluorescence; active compounds read high; hit rate 0.49% among 310,000; B-score at 10 µM;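 active = B-score above 5 SD of library B-scores, and initial fluorescence ratio not above library mean plus 5 SD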;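 also: positive B-score marks a calcium rise read as TRPC4 activation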
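System: HEK293 cells stably co-expressing mouse TRPC4beta and mu-opioid receptor; Schedule: Fluo4 dye loading 45 min at room temperature, 110 s recording; Detection: Fluo4 fluorescence, kinetic; Evaluation: B-scored integrated calcium fluorescence ratio; Controls: buffer (low) and maximal DAMGO (high).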
TRPC6 activator: activators of mouse TRPC6 channel; hit rate 0.13% among 310,000; HEK293-TRPC6 membrane potential dye fluorescence; active compounds read high; AID 2550; B-score at 10 µM;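 active = B-score of the integrated fluorescence ratio above library mean plus 3 SD, and starting fluorescence ratio within library mean plus 5 SD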;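 also: higher score means more depolarization so channel activation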
TRPC4 block: TRPC4 (mouse) channel inhibition; Q9QUQ5; HEK293 TRPC4beta/mu-opioid, DAMGO-evoked Fluo4 calcium flux; active compounds read low; B-score at 10 µM; hit rate 0.39% among 300,000;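 active = B-score over 3 SD under the library average, no early fluorescence shift, positive overall ratio signal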
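Signal: kinetic Fluo4 fluorescence imaging of calcium influx. Material: stable TRPC4beta/mu-opioid receptor HEK293 cells. Probe or stimulus: DAMGO in two steps, submaximal then maximal.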
Large screens that a line does not name were inactive.

CN(C)C(CNC(=O)c1coc2ccccc2c1=O)c1ccccc1 (configuration not stated)	TRPC4 potent 12
S=C(NCc1ccccc1)N1CCN(C2CCCCC2)CC1	TRPC4 agonist 76
Cc1ccc(SCCN)cc1C	TRPC4 agonist 83
Cc1ccn(CC(=O)N2CCCC(N3CCN(c4ccccc4F)CC3)C2)n1 (configuration not stated)	none
COc1cc(OC)c(NC(=O)CN(C)S(=O)(=O)c2ccc3[nH]c(=O)oc3c2)cc1Cl	none
Cc1ccc(OCC(=O)NNC(=S)NC(=O)c2cccs2)c(C)c1	TRPC4 agonist 66
CCCCN(CC)CCCNC(=S)Nc1ccc2nc3n(c(=O)c2c1)CCCCC3	TRPC4 potent 10
Cc1cc(NC(=O)CSCC(=O)Nc2ccccc2Oc2ccccc2)no1	none
Cc1c(C(=O)N2CCCC2)oc2c1-c1nn(CC(=O)NCCCOC(C)C)cc1CC2	none
O=C(Nc1nccs1)c1ccc2c(=O)n3c(nc2c1)CCCCC3	none
Cc1ccc(Cl)cc1NC(=O)CNCC(c1ccccc1)N(C)C (configuration not stated)	TRPC4 agonist 118
CCCCc1nnc(NC(=O)C2CCN(c3ncnc4sc(C)c(C)c34)CC2)s1	TRPC4 potent 93
Cc1n[nH]c(C)c1Cc1c(F)cccc1Cl	TRPC4 block -6
COc1cc(/C=N/NC(=O)C2CC(=O)N(c3ccc(C)cc3)C2)cc(OC)c1OC (configuration not stated)	none
O=c1[nH]c2ccccc2c(O)c1-c1ccccc1	none
CCOC(=O)[C@@H]1CCNC[C@@H]1c1ccccc1	TRPC4 agonist 190
CC(C)c1ccc(OCc2ccc(C(=O)N3CCCC3)o2)cc1	TRPC4 potent 42
CCCCC(c1nnnn1CC1CCCO1)N1CCN(Cc2ccccc2)CC1 (configuration not stated)	TRPC4 agonist 93, TRPC4 block -6
Cn1c(SCCOc2ccccc2F)nc2ccccc2c1=O	TRPC4 potent 16
CCOc1ccc2oc(C(=O)N(C)CC(=O)Nc3ccc(OCC)c(OCC)c3)c(C)c2c1	none
N#CC1=C(N)C(C#N)(C#N)C(c2cccnc2)C2CCCC=C12 (configuration not stated)	none
COc1ccc(CC(=O)NCC(c2ccc(OC)cc2)N(C)C)cc1 (configuration not stated)	TRPC4 agonist 216
CS(=O)c1ccccc1-c1nc(-c2ccc(Cl)cc2)no1 (configuration not stated)	none
O=C(CN1C(=O)c2cccc([N+](=O)[O-])c2C1=O)OCC(=O)N1CCCCC1	none
O=C(Nc1nc(N2C(=O)c3ccccc3C2=O)n(-c2ccccc2)n1)c1ccc(Cl)cc1	TRPC4 agonist 47, TRPC4 block -6
O=C(NCCc1ccc(Cl)cc1)C1COc2ccccc2O1 (configuration not stated)	none
CCCN(CCC)CCCNC(=O)c1cc2c(=O)n(CC)c3ccccc3c2s1	TRPC4 agonist 50
CCCCN(C(=O)CSc1n[nH]c(-c2ccc(C)cc2)n1)c1c(N)n(CCCC)c(=O)[nH]c1=O	none
COc1ccccc1CCNC(=O)c1nccnc1C(=O)O	none
COc1ccc(C(CNC(=O)/C=C/c2c(Cl)nc3ccccn23)N(C)C)cc1 (configuration not stated)	TRPC4 agonist 249
COc1ccc(C(CNC(=O)CN2C(=O)NC3(CCCC3)C2=O)N(C)C)cc1 (configuration not stated)	TRPC4 agonist 134
COc1ccc(CC(=O)NCCS(=O)(=O)N2CCN(c3ccccc3)CC2)cc1OC	none
O=Cc1cn(-c2ccccc2)nc1-c1ccccc1	none
Cc1csc(NC(=O)C(NC(=O)c2ccccc2F)C(C)C)n1 (configuration not stated)	none
O=C(CCN1c2ccccc2Sc2ccccc21)OCc1nnc(-c2ccccc2)o1	TRPC4 potent 12
COC(=O)C1=C(C(=O)OC)[C@@H]2N(Cc3ccccc3)c3ccccc3[C@@]23C[C@@H](CO)N(C(=O)NC2CCCC2)C3=N1	none
Cc1ccc(Cn2c(=N)c(C(=O)NC3CCCCC3)cc3c(=O)n4ccccc4nc32)cc1	TRPC4 potent 20
CC(=O)N1c2ccc(S(=O)(=O)NCCC(=O)NCCc3cccc(C)c3)cc2CC1C (configuration not stated)	none
C/C(=N\OCC(=O)OCC(=O)N(Cc1ccccc1)C(C)(C)C)c1ccc2c(c1)OCO2	none
Cc1[nH]c2ccc(C(=O)OC(C)C(=O)N(C)c3ccccc3)cc2c1C (configuration not stated)	TRPC4 block -7
CCN1CCN(c2ccc(S(=O)(=O)N3CCCCC3)cc2NC(=O)c2cccc(Cl)c2)CC1	TRPC4 potent 18, TRPC4 agonist 45
CCC(C)c1ccc(N(C(=O)c2ccco2)C(C(=O)NC2CCCC2)c2cccnc2)cc1 (configuration not stated)	none
COc1ccc(Cl)cc1NC(=O)CNCC(c1ccccc1)N(C)C (configuration not stated)	TRPC4 agonist 49, TRPC4 block -7
COc1ccc(OC)c(NC(=O)C2CCN(S(=O)(=O)c3ccc4c(c3)CC(C)N4C(C)=O)CC2)c1 (configuration not stated)	none
COc1ccc(C(CNC(=O)CSc2ccccc2C)N(C)C)cc1 (configuration not stated)	TRPC4 agonist 116
O=C(CSc1nnc(NC(=O)C2CC2)s1)NCc1ccccc1Cl	none
O=C(NCC1CCCO1)c1cn(-c2ccccc2)nc1-c1ccccc1 (configuration not stated)	none
Cc1ccc(Sc2cc(C(=O)NCCN(C)C)c3ccccc3n2)cc1	TRPC4 agonist 203
O=C(NC1CCN(Cc2ccccc2)CC1)c1cccc(S(=O)(=O)Nc2ccc(Br)cc2)c1	none
COc1ccc(S(=O)(=O)NC2CCCC2)c(Cl)c1Cl	TRPC4 potent 11
Cc1ccc(Cl)cc1N1CCN(Cc2nc3c(c(=O)[nH]c(=O)n3C)n2Cc2ccccc2F)CC1	TRPC4 potent 26
CCCN(CCC)CCCNC(=O)c1cn(CC)c2ccc(S(=O)(=O)N3CCOCC3)cc2c1=O	TRPC4 agonist 45
COc1cc(CN2CCCC(C(=O)Nc3ccccc3Oc3cccnc3)C2)ccc1F (configuration not stated)	none
CCOc1ccc(OCC(O)CNC2CCN(Cc3ccccc3)CC2)cc1 (configuration not stated)	TRPC4 agonist 108, TRPC4 block -6
O=C(CNC(=O)c1ccco1)N/N=C/c1ccc(C(=O)O)cc1	none
Cc1cccc(C(=O)OCC(=O)N(CC(C)C)c2c(N)n(Cc3ccccc3)c(=O)[nH]c2=O)c1O	none
CC1Cc2ccccc2N1C(=O)c1ccc(N2CCCC2)c([N+](=O)[O-])c1 (configuration not stated)	none
Cc1sc2ncnc(NC3CCN(Cc4ccccc4)CC3)c2c1C	TRPC4 agonist 193
O=C(COc1ccc(Br)cc1)N1CCN(S(=O)(=O)/C=C/c2ccccc2)CC1	TRPC4 potent 11
CCOC(=O)C1(CCc2ccccc2)CCN(Cc2ccccn2)CC1	TRPC4 block -8
